According to PMC7496803 (Chemistry (Weinheim an Der Bergstrasse, Germany), 2020):

Experiments:
PC-3 cells = experiment: Phototoxicity, resazurin cell viability assay after 525 nm irradiation; assay type: cell-based
HeLa cells = experiment: Phototoxicity, resazurin cell viability assay after 525 nm irradiation; assay type: cell-based
Method in brief: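 HeLa, 2×10^4 per well in DMEM (2.5 % FBS), 21 h before dosing. Turn-off or turn-on peptide photosensitizers in water/12.5 % MeCN, 4.00–0.03 μm final, triplicate, 2 h. Irradiated at 525 nm by LED array, 69.4±0.6 W m−2 for 160 s, then 18 h. Resazurin fluorescence viability; IC50 by four-parameter variable-slope log(inhibitor)–response fit; untreated and vehicle controls; ≥2 independent experiments.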

[1] = in MeOH; cited from earlier work

Compound | OFF/ON ratio (IC50 6OFF / IC50 6ON) (PC-3 cells) [fold] | phototoxicity variation turn-off/turn-on (IC50 6OFF / IC50 6ON) (HeLa cells) [fold] | Φ Δ of the reference photosensitizers [1]
CCCCCCCCCCCCCCCC(=O)NCCCC[C@H](NC(=O)[C@H](CSCC(=O)NCc1cn(CCOc2ccc(C3=C4C(C)=C(I)C(C)=[N+]4[B-](F)(F)n4c(C)c(I)c(C)c43)cc2)nn1)NC(=O)c1ccc(-c2nnc(C)c3c2CCC(O)CCC3)cc1)C(=O)N[C@@H](CCCNC(=N)N)C(=O)N[C@@H](CCCNC(=N)N)C(=O)N[C@@H](CCCNC(=N)N)C(=O)N[C@@H](CCCNC(=N)N)C(N)=O (stereo partly shown) [6ON, [TCO:Tz]‐C(2I‐BODIPY)‐K(PA)RRRR‐CONH2] | 3.3 | 3.8 | 
O=C([O-])c1c(Cl)c(Cl)c(Cl)c(Cl)c1-c1c2cc(I)c(=O)c(I)c-2oc2c(I)c([O-])c(I)cc12.[Na+].[Na+] [rose bengal] |  |  | 0.76
Erythrosine B |  |  | 0.6
